# Source: PubChem
# CTSL1 counter: blocks F. hepatica cathepsin L1 in PFM18AAP counter-screen; recombinant F. hepatica cathepsin L1, Z-Leu-Arg-MCA fluorescence; inhibition, % at 5.96 µM; 300,000 compounds, 0.49% hits;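 active means inhibition above the mean of all tested compounds plus 3 SD, set per screening campaign, cut at about 17% in these data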;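 further: 0% = plate median of test compound wells and 100% = 1 µM Z-Phe-Ala-diazomethylketone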
# PRMT1 inh: blocks human protein arginine methyltransferase 1. Q99873. recombinant PRMT1, activity-based probe fluorescence polarization. inhibition, % at 2.79 µM. 370,000 compounds, 1.3% hits. AID 652257;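 active means inhibition above about 21% made by adding two undisclosed values, limit read from the data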
# Target sequence (Q99873 whole entry, looked up): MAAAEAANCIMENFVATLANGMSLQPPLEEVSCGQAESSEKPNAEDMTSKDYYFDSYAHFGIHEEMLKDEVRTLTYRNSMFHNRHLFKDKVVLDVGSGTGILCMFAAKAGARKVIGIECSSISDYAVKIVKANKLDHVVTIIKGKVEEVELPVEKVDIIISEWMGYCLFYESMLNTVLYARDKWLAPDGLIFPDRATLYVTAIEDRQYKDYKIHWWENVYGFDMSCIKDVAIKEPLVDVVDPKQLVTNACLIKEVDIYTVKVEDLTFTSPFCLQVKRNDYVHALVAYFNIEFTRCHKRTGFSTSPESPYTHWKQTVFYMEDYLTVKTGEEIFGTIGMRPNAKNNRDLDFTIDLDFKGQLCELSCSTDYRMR
# PAD4 inh: PAD4 (human) enzyme inhibition. recombinant PAD4, RCA probe fluorescence polarization. inhibition, % at 6.36 µM. 330,000 compounds, 0.41% hits;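 active means percent inhibition above a cutoff equal to the mean of all tested compounds plus 3 SD, cut at about 15% in these data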;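 further: 0% = PAD4 with RCA probe and DMSO and 100% = probe without PAD4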
# GSTO1 counter: blocks human GSTO1 in RBBP9 counter-screen; P78417; recombinant GSTO1, activity-based probe fluorescence polarization; inhibition, % at 5.96 µM; 300,000 compounds, 1.1% hits; AID 1974;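 active means inhibition above the campaign mean inhibition plus 3 SD, cut at about 35% in these data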;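 further: 0% = GSTO1-1 with DMSO and 100% = wells lacking GSTO1-1 enzyme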
# Target sequence (P78417 whole entry, looked up): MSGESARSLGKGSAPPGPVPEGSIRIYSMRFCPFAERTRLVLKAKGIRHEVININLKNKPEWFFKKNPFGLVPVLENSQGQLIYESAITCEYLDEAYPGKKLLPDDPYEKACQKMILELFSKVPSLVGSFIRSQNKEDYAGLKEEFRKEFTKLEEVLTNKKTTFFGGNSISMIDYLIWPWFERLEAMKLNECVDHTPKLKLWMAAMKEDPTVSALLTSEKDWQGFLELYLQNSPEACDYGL
# TDP2 absorb: TDP2 (human) inhibition, absorbance primary screen. O95551. recombinant TDP2, T5PNP hydrolysis, p-nitrophenol absorbance 415 nm. inhibition, % at 12.8 µM. 370,000 compounds, 0.34% hits. AID 720702;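 active means inhibition above the mean of all tested compounds plus 3 SD, set per campaign, cut at about 25% in these data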;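 further: 0% = DMSO with enzyme and 100% = buffer with substrate but no TDP2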
#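 Assay system: Recombinant human TDP2 | Quantity: 120 nM TDP2 per well | Incubation: 2 h at 37 °C | Signal: Epi absorbance | Evaluation: Percent inhibition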
# PRMT1 confirm: PRMT1 (human) inhibition, FP confirmation. shares compounds with PRMT1 inh. 3,300 compounds, 42% hits. AID 687036. inhibition, % at 2.79 µM. recombinant His-PRMT1, activity-based probe fluorescence polarization;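 active means mean inhibition across replicates above the hit cutoff derived for the earlier primary screen, cut at about 22% in these data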
# An asterisk follows results filed as active; . = not tested or not shown. Shown are actives, neighbours in structure and some others; about 2.5% of the full set was active somewhere.
SMILES,CTSL1 counter,PRMT1 inh,PAD4 inh,GSTO1 counter,TDP2 absorb,PRMT1 confirm
COc1ccc(N2CCN(CCCNC(=O)CCc3ccc(F)cc3)CC2)cc1,.,0.5,.,.,-2.5,.
CCOc1ccc(CNC(=O)c2ccc3c(c2)N(CC)CCS3)cc1,3.6,25.3*,1.2,4.7,-3.7,-1.3
Oc1ccc(Cl)cc1N=Cc1sc2ccccc2c1Cl,-1.0,3.8,-12.4,14.4,-1.3,.
O=C1NC(c2ccco2)Nc2sc3c(c21)CCN(Cc1ccccc1)C3 (centres undefined),0.6,31.2*,-4.7,-1.2,4.2,-1.5
CCN=C1SC(C(=O)NCCc2ccccc2)CC(=O)N1CC (centres undefined),1.6,39.0*,1.6,-0.2,3.6,0.3
C[C@@H]1COc2cc(F)ccc2S(=O)(=O)N1C,.,-0.8,.,.,-3.8,.
NC1=NC(=O)C(CC(=O)NCc2ccccc2)S1 (centres undefined),1.1,16.6,-0.2,-2.6,6.4,.
CCOC(=O)c1c(SCCN2CCCCC2)n(-c2ccccc2)c(=S)n(-c2ccccc2)c1=O,.,31.3*,.,.,-2.7,4.2
CN1CC=C2C(C#N)=C(N)C(C#N)(C#N)[C@H](c3cccc(Cl)c3)C2C1 (some centres undefined),-0.9,26.4*,11.2,3.9,1.9,12.7
COc1ccc(C2=CSC3=C(C(=O)c4cccc(S(=O)(=O)N(C)C)c4)CCN23)cc1,2.5,28.3*,0.3,0.4,-1.6,27.3*
COc1ccc(CCNC2CC(=O)N(CCc3ccc(OC)c(OC)c3)C2=O)cc1OC (centres undefined),.,54.3*,.,.,2.3,1.1
O=C(O)/C=C/C(=O)N1N=C(c2ccco2)CC1c1ccco1 (centres undefined),35.5*,43.1*,-6.3,-7.2,-10.7,7.5
Cc1[nH]c(SCC(=O)Nc2cc(S(C)(=O)=O)ccc2Cl)nc1Cc1ccccc1,.,26.4*,1.6,.,-5.0,8.9
COC(=O)C1=CC(=O)C=C(OC)[C@@]12Oc1cc(C)cc(OC)c1C2=O,.,88.4*,.,.,10.9,84.5*
Cc1ccc(C2CC(=O)Oc3cc(C)cc(C)c32)cc1 (centres undefined),.,0.6,-6.1,.,8.6,.
O=C(OCC(=O)N1N=C(c2ccc(Cl)cc2)CC1c1ccco1)c1cccnc1 (centres undefined),.,39.6*,-3.4,.,4.5,8.2
CCCC1CCC2(CC1)CCC2OC(=O)Nc1ccc(F)cc1 (centres undefined),.,-0.1,.,.,-2.8,.
CCC(=O)OCCNc1cc(Sc2nc3ccccc3s2)c2nonc2c1[N+](=O)[O-],3.2,67.7*,-3.6,3.8,12.6,75.5*
CCOC(=S)SCC(=O)Nc1nccs1,0.4,45.7*,4.5,3.0,-4.0,13.4
O=C(CN1CCC(NC(=O)NC2CCCC2)CC1)Nc1ccc2c(c1)OCCO2,.,0.3,.,.,6.0,.
O=C(NN1C(=O)/C(=C/c2cccs2)SC1=S)c1cccnc1,-1.0,26.6*,-2.8,22.9,-19.9,-0.7
Cc1cc(NC(=O)CSCC(=O)OCC(=O)c2cccc(Br)c2)no1,.,27.4*,-4.2,.,-13.8,2.0
C=CCn1c(Cc2ccccc2)n[nH]c1=S,0.0,-2.7,0.3,2.5,3.6,.
CCC[C@@H](/C=C/C(=O)OC(C)(C)C)Sc1ccc(C(C)(C)C)cc1,.,-3.9,.,.,2.8,.
CCC(C)NC(=O)C1CCCN(S(=O)(=O)c2ccc3c(c2)CC(C)N3C(=O)C2CC2)C1 (centres undefined),10.2,-3.0,3.1,1.0,-4.8,.
SMILES,CTSL1 counter,PRMT1 inh,PAD4 inh,GSTO1 counter,TDP2 absorb,PRMT1 confirm
O=C(O)C(Cc1ccccc1)N1C(=O)/C(=C/C=C/c2ccco2)SC1=S (centres undefined),.,61.0*,.,.,22.2,33.6*
Cc1ccc(NC(=S)NNc2ccc([N+](=O)[O-])cc2S(=O)(=O)Nc2ccccc2C(=O)O)cc1C,3.7,26.8*,1.3,-144.5,-3.6,39.5*
Cn1nc(C(=O)NC2CCCCC2)c2c1-c1ccccc1SC2,1.8,-0.5,1.1,5.2,-14.8,.
COc1cccc(Cn2ncc3c4sc(S(C)=O)cc4n(C)c3c2=O)c1 (centres undefined),.,5.3,.,.,1.8,.
CCn1c(N)c(C(N)=O)sc1=S,0.7,26.8*,-0.8,3.3,4.3,11.8
O=C(CSc1nc(NS(=O)(=O)c2ccccc2)cc(=O)[nH]1)Nc1ccccc1Cl,.,28.5*,.,.,-6.6,16.0
CCSc1nnc(NC(=O)CSc2sc3c(O)cc(=O)[nH]c3c2C#N)s1,-1.3,27.3*,-3.9,21.1,-0.8,10.3
Cc1ccccc1NC(=O)CSC(N)=O,-5.5,75.3*,0.0,0.1,9.9,89.6*
CCOc1ccccc1NC(=O)/C=C/C(N)=O,-1.1,61.4*,-5.7,3.1,9.5,46.9*
CCN(CC)CCCNC(=S)N(CCO)Cc1cc2cc3c(cc2[nH]c1=O)OCCO3,3.3,7.0,2.2,3.7,10.5,.
COc1ccc2c(c1)CO[C@H]([C@H](O)CO)[C@H]2/C=C/c1ccccc1,.,6.9,.,.,3.8,.
Cc1cc[n+](-c2[nH]c(=O)sc2/C=N/NC([S-])=Nc2ccccc2)cc1C,8.5,56.0*,1.1,25.3,-1.1,25.5*
C[C@]12CC[C@@H]3c4ccc(O)cc4CC[C@H]3[C@@H]1CC[C@@H]2O,-2.7,3.9,-5.0,1.7,4.0,.
CCc1c(O)nc(SCC(=O)Nc2ccccc2)n(-c2ccccc2C)c1=O,.,36.4*,.,.,8.1,20.2
O=C(N/N=C/c1sc2ccccc2c1O)c1ccccc1,-0.9,.,3.0,17.2,.,.
c1cnc(SCC2CCCCC2)c(-c2nc3ccccc3[nH]2)c1,.,-7.2,.,.,1.5,.
COc1ccccc1CN(Cc1cc2cc3c(cc2[nH]c1=O)OCCO3)Cc1nnnn1Cc1ccco1,1.4,35.9*,-6.3,13.8,-0.1,2.1
COc1cc(-c2nc(=S)[nH][nH]2)cc(OC)c1OC,-0.4,34.5*,5.2,1.0,5.2,12.7
C/C=C\C=C/C(=O)Nc1cccc(C2=NOC3(C2)C[C@@H](C(N)=O)N(C(=O)/C=C/C=C\C)C3)c1 (some centres undefined),4.6,.,-11.8,-6.1,.,.
CCOC(=O)c1c(/N=C/c2cccc([N+](=O)[O-])c2O)sc(C)c1C,-0.7,28.2*,-2.4,4.0,-3.0,-0.7
COC(=O)C1CN(Cc2cn(CCC3OCCO3)nn2)CCS(=O)(=O)N1Cc1ccc(OC)cc1 (centres undefined),.,0.3,.,.,-6.3,.
CCOc1ccc(N(CC(=O)Nc2c(C)n(C)n(-c3ccccc3)c2=O)S(=O)(=O)c2ccc3c(c2)N(C(=O)C2CCC2)CC3)cc1,.,-3.5,.,.,3.6,.
C=CCc1c(O)nc(SCC(=O)c2ccccc2)[nH]c1=O,3.2,46.0*,-0.7,4.1,11.3,57.5*
Cc1ccc(NC(=O)CSc2nc(O)c(Cc3ccccc3)c(=O)n2-c2ccccc2)cc1,1.7,32.7*,-0.3,1.4,-4.9,28.9*
CCc1c(C(C)S(=O)(=O)c2ccc(C)cc2)[nH]c(=O)n1-c1ccc(C)cc1 (centres undefined),6.7,33.8*,-4.7,-3.1,-5.9,14.4
CCOc1cc(C(c2c(O)nc(SC)[nH]c2=O)c2c(O)nc(SC)[nH]c2=O)ccc1O,5.7,49.3*,2.9,2.0,-2.2,41.2*
